The list is not random: actives were taken first. Their share in the collection is about 2.1%.
VIM-2 inh: VIM-2 metallo-beta-lactamase inhibitors, primary screen, biochemical, epi-absorbance readout, Pseudomonas aeruginosa enzyme. purified VIM-2, nitrocefin hydrolysis, epi-absorbance fluorescence. inhibition, % at 5.6 µM. 290,000 tested, 0.89% active. AID 1527, 2009;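 active means inhibition above the mean of all tested compounds plus 3 SD, cutoff set per screening run, cut at about 7.5% in these data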;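 further: red hydrolysis product quenches plate fluorescence so inhibitors raise well fluorescence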
TRPN1 ag: zebrafish TRPN1 channel agonists, primary screen, cell-based, HEK293, calcium fluorescence | transient receptor potential cation channel N1 (TRPN1/NompC), Danio rerio | HEK293 zebrafish TRPN1-YFP, Fluo-8 calcium fluorescence; 100% = response to 87 µM carbachol | activation, % at 3 µM | 220,000 tested, 0.18% active;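 active means activation above its plate's cutoff, the mean activation of test wells on that plate plus 3 SD, cut at about 19% in these data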
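Control set: carbachol 87 µM as high control, DMSO as low control; system: HEK293 stable line with zebrafish TRPN1-YFP; read-out: % activation versus carbachol response; detection: intracellular calcium fluorescence with Fluo-8; doses: single test compound dose, 3 µM nominal, 0.3% DMSO; schedule: dye 1 h 37 °C plus 30 min RT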
IMP-1 inh: IMP-1 metallo-beta-lactamase inhibitors, primary screen, biochemical, epi-absorbance readout, Pseudomonas aeruginosa enzyme. metallo-beta-lactamase IMP-1 (Pseudomonas aeruginosa). purified IMP-1, nitrocefin hydrolysis, epi-absorbance fluorescence. inhibition, % at 5.6 µM. 290,000 tested, 0.45% active;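 active means inhibition above the mean plus 3 SD of all compounds in the same screening run, cut at about 4.5% in these data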
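System: Purified recombinant IMP-1 metallo-beta-lactamase enzyme | Measured by: Fluorescence quenching readout, ex 480/em 530 nm | Replication: Singlicate | Incubation: 15 min preincubation plus 25 min reaction at 25 °C | Evaluation: Percent inhibition from optical density relative to buffer-blank wells | Benchmarks: DMSO with and without IMP-1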
TRPML3 agonist: human TRPML3 channel agonists, primary screen, cell-based, HEK293 TRPML3-YFP, Fluo-8 calcium fluorescence, 3 µM; Mucolipin-3 (Homo sapiens), Q8TDD5; 100% = the carbachol control signal; activation, % at 3 µM; 220,000 tested, 0.29% active;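 active means activation above its plate's cutoff, the mean activation of the plate's test wells plus 3 SD, cut at about 12% in these data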
Target sequence (Q8TDD5 whole entry, looked up): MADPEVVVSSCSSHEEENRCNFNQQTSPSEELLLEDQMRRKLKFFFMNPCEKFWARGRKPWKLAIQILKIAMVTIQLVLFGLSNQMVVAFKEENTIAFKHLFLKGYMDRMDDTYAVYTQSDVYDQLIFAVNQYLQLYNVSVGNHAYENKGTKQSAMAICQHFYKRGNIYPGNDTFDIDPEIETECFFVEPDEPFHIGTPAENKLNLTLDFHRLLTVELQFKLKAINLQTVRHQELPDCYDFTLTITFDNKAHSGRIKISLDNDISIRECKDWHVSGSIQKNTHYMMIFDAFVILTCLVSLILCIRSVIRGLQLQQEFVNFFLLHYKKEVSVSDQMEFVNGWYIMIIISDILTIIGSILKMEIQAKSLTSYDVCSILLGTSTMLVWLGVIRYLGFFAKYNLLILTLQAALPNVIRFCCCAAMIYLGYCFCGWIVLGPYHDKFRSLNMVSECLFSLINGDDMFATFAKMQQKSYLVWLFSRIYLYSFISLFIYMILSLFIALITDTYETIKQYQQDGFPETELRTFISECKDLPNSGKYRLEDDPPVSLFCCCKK
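Test system – HEK293 line with stable expression of human TRPML3-YFP channel · Control set – carbachol 87 µM final as high control (100%), DMSO as low control (0%) · Signal – Fluo-8 calcium dye fluorescence, ex 470-495, em 515-575 nm · Incubation – 1-h 37 °C dye load, 5-s basal, 120-s post-compound reads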
CRFBP-R2 block: antagonists of CRF-BP/CRF-R2 complex, primary screen, cell-based, HEK293, calcium dye fluorescence, uHTS. CRF-induced calcium fluorescence. inhibition, % at 11.8 µM. 350,000 tested, 0.59% active. AID 588475, 2011;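 active means inhibition of the ligand-induced calcium signal above about 50% at the single tested concentration, limit read from the data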
CRFBP-R2 agonist: agonists of CRF-BP/CRF-R2 complex, primary screen, cell-based, HEK293, calcium dye fluorescence, uHTS | 350,000 tested, 0.46% active | calcium dye fluorescence (FLIPR); percent of saturating CRF peptide response | activation, % at 13.2 µM | AID 588473, 2011 | CRF-binding protein / CRF receptor 2 complex (human);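 active means activation of at least 50%, plus an integration ratio under a set limit after plate pattern correction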
A number is an active result; . = inactive; / = no result shown.

SMILES	VIM-2 inh	TRPN1 ag	IMP-1 inh	TRPML3 agonist	CRFBP-R2 block	CRFBP-R2 agonist
CN1CCC/C1=C/C=C1\SC(=S)NC1=O	.	.	.	.	.	149
Cc1ccccc1COc1ccc(/C(O)=C2/C(=O)C(=O)N(CCCn3ccnc3)C2c2ccco2)cc1 (stereo not drawn)	/	/	/	/	54	.
COc1ccc(-c2oc3ccc(-c4ccc5c(c4)OCO5)cc3c2-c2ccc(OC)nc2)cc1	/	/	/	/	.	.
O=S(=O)([O-])CCC[n+]1c(/C=C\Nc2ccccc2)oc2ccc(-c3ccccc3)cc21	.	119	.	25	/	/
c1ccc(COc2cccc(CNCc3ccccn3)c2)cc1	8.2	.	.	.	.	.
CCOC(=O)Cc1csc(NC(=S)NC(=O)c2ccc(Cl)cc2)n1	.	.	.	.	.	.
CCOc1ccc(CCNC(=O)COC(=O)c2[nH]c(C)c(C(C)=O)c2C)cc1OCC	/	/	/	/	.	.
C=Cc1ccc(Cn2c(=O)n(C)c(=O)c3sccc32)cc1	.	/	.	/	.	.
Cc1ccc2nc3c(cc(C(=O)NC4CCCC4)c(=N)n3C3CCCCC3)c(=O)n2c1	12	/	.	/	.	.
O=C(c1ccco1)N1CCN(c2ncnc3c2nnn3Cc2ccccc2Cl)CC1	.	.	.	.	.	.
Cc1ccc(C)c(Nc2nc3c(S(=O)(=O)c4ccccc4)nnn3c3ccccc23)c1	.	.	.	.	.	.
O=C(O)CCNc1cc(N2CCN(C(=O)c3ccco3)CC2)c2noc3c2c1C(=O)c1ccccc1-3	.	/	7.0	/	.	.
O=S(=O)(c1cnc(Cl)c(Cl)c1)N1CCCc2ccccc21	.	.	.	.	.	.
Cc1ccc(-c2cc(C(=O)NCCN3CCOCC3)no2)cc1	.	.	10	.	.	.
Cn1c(CN2CCCCC2)nc2cc(NS(=O)(=O)c3ccc(Cl)cc3)ccc21	.	.	.	.	.	86.0
CCn1c(=O)c(CCC(=O)N2CCN(c3ccccn3)CC2)c(C)c2c(C)nn(-c3ccccc3)c21	.	/	.	/	.	.
CCCC(=O)N(Cc1cc2cc(OC)ccc2[nH]c1=O)c1ccc(OC)cc1	/	/	/	/	.	.
CNC(=O)c1c(C)[nH]c(=S)c(C#N)c1-c1ccco1	.	.	18	.	.	.
CCN(C(=O)CN1C(=O)S/C(=C\C=C\c2ccccc2)C1=O)C1CCS(=O)(=O)C1 (stereo not drawn)	.	/	.	/	.	.
CN(C)c1ccc(/C=C2\N=C(c3ccc(Cl)c([N+](=O)[O-])c3)NC2=O)cc1	.	.	.	.	.	62
Cc1cc(C)cc(N(CC(=O)NC2CCCC2)C(=O)CCC(=O)Nc2cc(C)ccn2)c1	.	/	.	/	.	.
CC(=O)c1cccc(N(CC(=O)Nc2ccccc2C(=O)N2CCCC2)S(C)(=O)=O)c1	.	/	.	/	.	.
O=C(Nc1cccc([N+](=O)[O-])c1)c1cc2ccccc2cc1O	.	27	.	17	.	.
CC(C)C(CCNCc1ccccn1)c1ccc(Cl)cc1 (stereo not drawn)	.	/	.	/	.	.
O=C1NC(=S)SC1=Cc1cccs1	/	/	/	/	.	.
SMILES	VIM-2 inh	TRPN1 ag	IMP-1 inh	TRPML3 agonist	CRFBP-R2 block	CRFBP-R2 agonist
O=C(O)CC/C(=C\c1ccc(Cl)c([N+](=O)[O-])c1)c1nc2ccccc2s1	9.2	.	.	.	.	.
COc1cc(CCc2ccccc2)c(C(=O)O)c(O)c1CC=C(C)C	/	/	/	/	61.3	.
CC1(C)CCN2CCC(C)(C)c3c(O)ccc1c32	.	/	.	/	.	117.8
Cc1ccc(NC(=O)CS(=O)CC(=O)Nc2ccccc2-c2ccc(C)o2)cc1 (stereo not drawn)	9.1	/	.	/	.	.
Cc1c(Cl)cccc1NC(=O)C1COc2ccccc2O1 (stereo not drawn)	.	/	.	/	.	.
Cc1ccc(S(=O)(=O)N2c3ccccc3OCC2c2ccccc2)cc1 (stereo not drawn)	.	.	.	.	50	.
COc1ccc(NC(=O)c2oc3ccccc3c2NC(=O)C2CC2)cc1OC	9.0	/	.	/	.	.
Cc1ccc(NC(=O)CC(=O)c2ccccc2)cc1C	.	/	.	/	.	.
CN1CCN(C2=Nc3c(Cl)cc(Cl)c4cccc2c34)CC1	7.7	.	.	.	.	.
CCc1cc(=O)oc2cc(C)cc(OCC(=O)NCc3cccnc3)c12	.	/	.	/	.	.
CCc1cc(=O)oc2cc(OC(C)C(=O)NCCCn3ccnc3)ccc12 (stereo not drawn)	.	/	.	/	.	.
COc1cc(/C=C2\SC(c3ccc(C)cc3)=NC2=O)cc(OC)c1OC	.	.	.	.	.	.
CC1(C)CC2(CCO1)OC(=O)CC2C(=O)Nc1ccccc1Cl (stereo not drawn)	.	.	.	.	.	.
C=CCn1c(SCC(=O)Nc2c(C)cccc2C)nnc1-c1ccncc1	.	.	.	.	52.5	.
O=C(NCCCc1ccccc1)c1cccc([N+](=O)[O-])c1	.	.	.	.	55	.
O=C(CSc1ncn[nH]1)Nc1cc(S(=O)(=O)N2CCCC2)ccc1Cl	.	.	.	.	50	.
CC(C)Cc1cc(C(=O)Nc2cccnc2)no1	.	.	.	.	.	.
Cc1ccc(C(=O)NNC(=S)NC(=O)c2ccccc2)cc1	/	/	/	/	.	138
CN(C)c1nc(N(C)C)nc(N(C)C)n1	.	.	.	.	.	.
COc1ccc(OC)c(NC(=O)COC(=O)c2c3c(nc4ccccc24)CCCC3)c1	.	.	.	.	.	.
CCOC(=O)c1cc2ccccc2n1CCN(CC)CC	.	.	.	.	.	74
C#CCN1C(=O)S/C(=C/C=C/c2ccc(N(C)C)cc2)C1=O	.	.	.	.	.	85
COc1ccccc1S(=O)(=O)N1CCn2cccc2C1C (stereo not drawn)	/	/	/	/	103	.
O=C(COC(=O)c1ccc(F)c(S(=O)(=O)N2CCOCC2)c1)Nc1ccc(Cl)cn1	/	/	/	/	.	.
